Measured values reported in ChEMBL document CHEMBL1148329, “Synthesis and structure-activity studies on N-[5-(1H-imidazol-4-yl)-5,6,7,8-tetrahydro-1-naphthalenyl]methanesulfonamide, an imidazole-containing alpha(1A)-adrenoceptor agonist” (J Med Chem, 2004).

Tests used:
[1] = target: T1, Alpha-2A adrenergic receptor (Homo sapiens, UniProt P08913); test: In vitro binding affinity towards alpha-2A adrenergic receptor of human clone in radioligand binding assay
T1 sequence (P08913 whole entry): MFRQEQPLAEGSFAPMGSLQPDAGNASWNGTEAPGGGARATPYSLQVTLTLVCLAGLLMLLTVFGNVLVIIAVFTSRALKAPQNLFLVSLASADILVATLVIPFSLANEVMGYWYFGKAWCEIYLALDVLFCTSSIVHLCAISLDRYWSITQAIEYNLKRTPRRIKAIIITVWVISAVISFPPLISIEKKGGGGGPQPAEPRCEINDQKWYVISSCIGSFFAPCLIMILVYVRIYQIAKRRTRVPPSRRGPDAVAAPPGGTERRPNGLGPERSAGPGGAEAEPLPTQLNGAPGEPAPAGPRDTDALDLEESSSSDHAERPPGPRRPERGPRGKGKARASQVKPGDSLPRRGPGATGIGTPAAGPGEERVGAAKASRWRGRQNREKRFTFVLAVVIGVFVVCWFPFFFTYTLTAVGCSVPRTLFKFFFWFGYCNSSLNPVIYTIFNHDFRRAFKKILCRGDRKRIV

[2] = target: T2, Alpha-1B adrenergic receptor (Rattus norvegicus) (UniProt P15823); test: Functional agonism of the compounds to constrict tissue containing the alpha-1B adrenergic receptor in rat spleen; type: tissue-based
T2 sequence (whole entry): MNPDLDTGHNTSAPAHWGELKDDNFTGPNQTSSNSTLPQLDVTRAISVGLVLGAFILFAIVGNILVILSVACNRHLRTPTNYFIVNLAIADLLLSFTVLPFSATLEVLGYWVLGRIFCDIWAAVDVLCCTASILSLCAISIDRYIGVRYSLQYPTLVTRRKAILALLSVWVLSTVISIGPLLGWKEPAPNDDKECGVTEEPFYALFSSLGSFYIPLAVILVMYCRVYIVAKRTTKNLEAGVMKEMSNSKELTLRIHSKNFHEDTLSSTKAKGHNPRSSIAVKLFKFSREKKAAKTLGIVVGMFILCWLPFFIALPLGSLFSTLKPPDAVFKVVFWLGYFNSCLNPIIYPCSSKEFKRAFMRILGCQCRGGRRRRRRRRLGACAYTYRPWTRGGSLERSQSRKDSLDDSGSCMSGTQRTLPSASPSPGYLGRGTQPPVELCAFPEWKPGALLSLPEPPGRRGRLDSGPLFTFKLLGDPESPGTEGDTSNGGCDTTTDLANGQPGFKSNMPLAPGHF
Outline: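 Agonist dose–response curves were run on isolated tissue: rabbit urethra for α1A, rat spleen for α1B, and rat aorta for α1D.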

[3] = target: T2, Alpha-1B adrenergic receptor (Rattus norvegicus); test: Efficacy relative to phenylephrine (PE) constriction of rat spleen containing alpha-1B adrenergic receptor; type: functional, tissue-based
Outline: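 α1-agonist dose–response curves in isolated tissue: rabbit urethra (α1A), rat spleen (α1B), rat aorta (α1D). Agonist potency and efficacy read from the concentration–response curves.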

[4] = target: T3, Alpha-1D adrenergic receptor (Rattus norvegicus, UniProt P23944); test: In vitro binding affinity towards alpha-1D adrenergic receptor of rat clone in radioligand binding assay
T3 sequence (P23944 whole entry): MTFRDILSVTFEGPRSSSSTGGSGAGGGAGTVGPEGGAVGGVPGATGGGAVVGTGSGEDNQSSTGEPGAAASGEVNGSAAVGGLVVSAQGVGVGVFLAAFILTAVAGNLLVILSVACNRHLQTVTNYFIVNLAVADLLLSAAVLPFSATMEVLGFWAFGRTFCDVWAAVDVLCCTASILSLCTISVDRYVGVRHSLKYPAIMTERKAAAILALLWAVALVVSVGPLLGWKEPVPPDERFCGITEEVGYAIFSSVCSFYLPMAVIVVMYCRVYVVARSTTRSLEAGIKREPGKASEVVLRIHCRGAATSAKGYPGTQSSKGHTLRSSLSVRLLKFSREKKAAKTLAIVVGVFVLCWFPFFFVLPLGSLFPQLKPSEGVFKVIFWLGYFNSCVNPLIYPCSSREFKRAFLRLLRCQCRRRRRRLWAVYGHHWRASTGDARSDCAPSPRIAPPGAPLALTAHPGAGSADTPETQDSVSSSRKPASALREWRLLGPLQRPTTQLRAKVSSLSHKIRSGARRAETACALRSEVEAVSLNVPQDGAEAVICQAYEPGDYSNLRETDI
Outline: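 Radioligand binding at α1 subtypes: α1A from rat submaxillary gland, α1B hamster clone, α1D rat clone. Run essentially per an earlier method.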

Canis familiaris = test: Uroselectivity was determined by measuring effective dose required for 5 mmHg increase of intraurethral pressure (IUP) in vivo in dog; type: functional, Canis lupus familiaris
Outline: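 Dog model recording intraurethral pressure (IUP) and mean arterial pressure (MAP) simultaneously. Increasing iv doses given, maximal effect of each dose taken. Doses giving a 5 mmHg rise in IUP (ED Δ5) or 20 mmHg rise in MAP (ED Δ20) were calculated, in nmol/kg ± SEM, n ≥ 4 (2 or 3 where footnoted).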

Rattus norvegicus = species: Rattus norvegicus; test: Relative affinities for alpha2B and alpha1A receptors
[5] = Relative affinities for alpha-2a and alpha-1A receptors
[6] = target: Alpha adrenergic receptor 1A and 1D (Rattus norvegicus) (UniProt P23944+P43140); test: Selectivity is ratio of pKi (binding affinity) of Alpha-1D to that of alpha1A; type: protein assay
[7] = target: T4, Alpha-2A adrenergic receptor (Rattus norvegicus) (UniProt P22909); test: Efficacy relative to clonidine to constrict tissue containing the alpha-2A adrenergic receptor in rat prostatic vas deferens
T4 sequence (whole entry): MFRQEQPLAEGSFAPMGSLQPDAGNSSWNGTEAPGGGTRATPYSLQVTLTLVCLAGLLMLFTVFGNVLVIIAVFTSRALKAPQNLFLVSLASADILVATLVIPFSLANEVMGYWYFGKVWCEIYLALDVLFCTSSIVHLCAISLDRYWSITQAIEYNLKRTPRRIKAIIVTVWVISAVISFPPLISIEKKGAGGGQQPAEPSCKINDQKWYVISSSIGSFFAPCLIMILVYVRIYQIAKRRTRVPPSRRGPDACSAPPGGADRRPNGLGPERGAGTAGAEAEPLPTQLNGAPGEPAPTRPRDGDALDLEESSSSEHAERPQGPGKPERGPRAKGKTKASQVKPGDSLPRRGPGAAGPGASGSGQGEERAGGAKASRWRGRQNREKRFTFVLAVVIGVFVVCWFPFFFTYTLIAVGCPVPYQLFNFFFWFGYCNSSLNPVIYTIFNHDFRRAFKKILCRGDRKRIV

| Structure (SMILES) | Ki [1] [nM] | pD2 [2] | Efficacy [3] [%] | Ki [4] [nM] | ED delta5 (Canis familiaris) [nM/kg] | Selectivity (Rattus norvegicus) | Selectivity [5] | Selectivity [6] | Efficacy [7] [%] |
| --- | --- | --- | --- | --- | --- | --- | --- | --- | --- |
| COc1ccc(OC)c(C(O)CN)c1 (centres undefined) [DESGLYMIDODRINE] | 1450 | 4.07 | 68 | 1660 | 205 | 0.9 | 0.7 | 0.8 | 20 |
| O=S(=O)(CC(F)(F)F)Nc1cccc2c1CCCC2c1c[nH]cn1 (single isomer, unassigned; (+)) | 955 |  |  | > 10000 | 156 | > 80 | 8 | > 80 | 100 |
| CC(N)C(O)c1ccccc1 (centres undefined) [PHENYLPROPANOLAMINE] | 275 | 3.55 | 34 | 8510 | 1100 | 0.03 | 0.03 | 1 | 85 |
| CN(c1cccc2c1CCCC2c1c[nH]cn1)S(C)(=O)=O (centres undefined) | 85.1 | 5.65 |  |  |  | 4 | 0.4 | 3 | 100 |
| O=C(Nc1cccc2c1CCCC2c1c[nH]cn1)C(F)(F)F (centres undefined) | 309 | 5.47 | 19 |  | 188 | 4 | 2 | 20 | 100 |
